Screening results (PubChem)
mIAP block: mouse IAP inhibition; purified mouse IAP, CDP-Star luminescence, 30 min; inhibition, % at 10 µM; 330,000 compounds, 0.2% hits; AID 2806;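 active = inhibition of at least 40% at 10 µM in the primary screen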
bIAP activator: increases bovine intestinal alkaline phosphatase activity. activation factor at 20 µM. AID 1016. 200,000 compounds, 0.17% hits. purified bovine IAP, CDP-star luminescence, 30 min; stronger effect = higher value; fold of DMSO-control signal, blank-subtracted;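 active = activation factor of 2 or more at 20 µM, a signal rise over negative controls twice the positive control's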
hIAP activ: human IAP activation; P09923; purified human IAP, CDP-Star luminescence, 30 min; stronger effect = higher value; 1 = vehicle-only enzyme, 0 = enzyme-free background; activation factor at 10 µM; 330,000 compounds, 0.16% hits; AID 2524;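 active = activation factor of the enzyme at least 2-fold when tested at 20 µM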
Target sequence (P09923 whole entry, looked up): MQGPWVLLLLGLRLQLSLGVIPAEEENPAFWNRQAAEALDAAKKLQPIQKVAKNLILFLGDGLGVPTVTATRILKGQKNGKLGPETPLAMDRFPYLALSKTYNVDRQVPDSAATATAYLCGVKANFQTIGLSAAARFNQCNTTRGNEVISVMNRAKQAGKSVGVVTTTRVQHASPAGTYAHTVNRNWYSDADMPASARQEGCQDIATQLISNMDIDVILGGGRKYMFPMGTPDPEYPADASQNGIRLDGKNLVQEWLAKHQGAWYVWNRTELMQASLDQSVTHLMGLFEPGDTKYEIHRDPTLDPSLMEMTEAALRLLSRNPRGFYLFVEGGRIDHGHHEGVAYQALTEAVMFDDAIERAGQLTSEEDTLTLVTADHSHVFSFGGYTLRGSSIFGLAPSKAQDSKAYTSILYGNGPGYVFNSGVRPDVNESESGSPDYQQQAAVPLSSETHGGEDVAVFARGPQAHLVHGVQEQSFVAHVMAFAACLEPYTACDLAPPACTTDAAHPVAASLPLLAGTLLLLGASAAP
hIAP block: blocks human intestinal alkaline phosphatase. P09923. purified IAP, CDP-Star luminescence, 30 min. inhibition, % at 10 µM. 330,000 compounds, 0.12% hits. AID 2544;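 active = inhibition reaching a set limit with compound at 10 µM in the primary screen, cut at about 35% in these data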
bIAP inh: intestinal alkaline phosphatase (bovine) inhibition | purified bovine IAP, CDP-star luminescence, 30 min | inhibition, % at 20 µM | 190,000 tested, under 10 active;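 active = over 50% inhibition of intestinal alkaline phosphatase at 20 µM in the single-dose screen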
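Assay system: bovine IAP enzyme; medium: DEA buffer 100 mM, pH 9.8, with MgCl2 1.0 mM, ZnCl2 0.02 mM; doses: 20 µM single dose; incubation: enzyme reaction for 30 min at room temperature; detection: CDP-star luminescence signal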
mIAP act: increases mouse intestinal alkaline phosphatase activity | muIAP, CDP-Star luminescence, 30 min; stronger effect = higher value; 1 = vehicle-only enzyme signal, 0 = enzyme-free wells | 330,000 compounds, 0.24% hits | activation factor at 10 µM | AID 2805;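 active = activation factor of at least 2 at 20 µM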
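Assay system: mouse IAP enzyme; Reagent: CDP-Star chemiluminescent phosphatase substrate; Compound: DMSO-dissolved test compounds; Incubation: 30 min, room temperature; Technique: luminescence from enzymatic CDP-Star hydrolysis; Controls: DMSO-only wells and no-enzyme negative control.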
mIAP inh confirm: mouse IAP inhibition confirmation; inhibition, % at 10 µM; 11,000 compounds, 4.7% hits; shares compounds with mIAP block; purified mouse IAP, CDP-Star luminescence, 30 min;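 active = inhibition of at least 40% at 10 µM in either of the two replicates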
Numbers stand for hits; n = inactive; x = no result given. This is a sample that favours compounds with a hit; in the whole collection about 0.79% have one here.

SMILES | mIAP block | bIAP activator | hIAP activ | hIAP block | bIAP inh | mIAP act | mIAP inh confirm
O=C(NCc1ccco1)c1cc2c(s1)CSC2 | 45 | n | n | n | n | n | 45
Cc1ccc(NS(=O)(=O)c2ccc(C)c(C(=O)NCC(c3ccccc3)N(C)C)c2)cc1 (stereo unspecified) | n | x | n | n | x | n | x
Cc1cccc(NC(=O)NC2CCCCCCC2)c1 | n | x | n | n | x | 2.17 | n
CC(NC(=O)Nc1ccc(Cl)c(Cl)c1)C(c1ccccc1)N1CCOCC1 (stereo unspecified) | n | n | n | n | n | 4.3 | n
Cc1cc(O)c2c(c1O)C(=O)[C@]13C(=C2O)C(=O)[C@@H]2[C@@H](O)[C@H]1[C@@H]1[C@H](O)[C@H]3C(=O)C3=C(O)c4c(O)cc(C)c(O)c4C(=O)[C@]312 | 47 | x | n | n | x | n | 41
Cc1c(C(=O)Nc2cc(F)cc(F)c2)cnn1-c1ccccc1 | n | x | n | n | x | n | x
Cc1cc(C)nc(Nc2n[nH]c(COc3ccccc3)n2)n1 | n | n | n | n | n | n | x
NC(=O)CC1Nc2cccc3cccc(c23)NC1=O (stereo unspecified) | 41 | n | n | n | n | n | 50
C[C@H](CO)N1C[C@H](C)[C@@H](CN(C)C(=O)Nc2ccc3c(c2)OCO3)Oc2ccc(NS(=O)(=O)c3ccccc3)cc2C1=O | n | x | n | n | x | n | x
Oc1cc(O)c2c(c1)O[C@H](c1ccc(O)c(O)c1)[C@@H](O)C2 | 78 | x | n | n | x | n | 78
CC(=O)N/N=C/c1cc(C)n(-c2ccc(Br)cc2)c1C | n | n | n | n | n | n | x
CCC(c1nnnn1C1CCCCC1)N1CCN(C(=O)c2ccco2)CC1 (stereo unspecified) | n | x | n | n | x | n | x
O=C1C=C(c2ccc3cc[nH]c3c2)C[C@@H](c2ccc3c(c2)OCO3)C1 | n | x | n | n | x | n | x
O=C(O)CC(C(=O)O)N1C(=O)/C(=C/c2ccc(-c3nc4ccccc4s3)o2)SC1=S (stereo unspecified) | 63.4 | n | n | n | n | n | 61.7
O=c1c(O)c(-c2cc(O)c(O)c(O)c2)oc2cc(O)cc(O)c12 | 75.1 | x | n | n | x | n | 75.2
C#CCOCCOCCOCCNc1nc(N2CCN(C(=O)CCCCCCCCCCNC(=O)[C@@H](CCSC)n3cc(CCO)nn3)CC2)nc(N2CCN(C(=O)CCCCCCCCCCNC(=O)[C@H]([C@@H](C)CC)n3cc(CCCCN=C(N)N)nn3)CC2)n1 | n | x | n | n | x | 21.8 | n
COc1ccc(NC(=O)CSc2nnc(-c3ccco3)c(-c3ccco3)n2)cc1OC | n | x | n | n | x | n | x
Cc1ccc(C)c(CN2CCC(CNC(=O)Nc3ccc(F)c(Cl)c3)CC2)c1 | n | x | n | n | x | 3.35 | n
COc1cccc(NC(=O)NCCCCc2ccccc2)c1 | n | x | n | n | x | 2.27 | n
C[C@H](CO)N1C[C@H](C)[C@@H](CN(C)S(=O)(=O)c2ccc(F)cc2)Oc2ccc(NC(=O)Nc3ccc(C(F)(F)F)cc3)cc2C1=O | n | x | n | n | x | n | x
O=C1/C(=C/c2ccco2)SC(=S)N1CCC(=O)N1CCCCC1CCO (stereo unspecified) | 47 | x | n | n | x | n | 57
COc1cccc(CNC(=O)CCNS(=O)(=O)c2ccc3[nH]c(=O)oc3c2)c1 | 49.2 | x | n | n | x | n | 76.9
O=C(O)CC(C(=O)O)N1C(=O)/C(=C/C=C/c2ccco2)SC1=S (stereo unspecified) | 74.1 | x | n | n | x | n | 79.9
Cc1ccc(NC(=O)CSc2nnc(-c3ccco3)c(-c3ccco3)n2)cc1 | 64.2 | n | n | n | n | n | 59.8
CNC(=O)c1cc2c(=O)n3cccc(C)c3nc2n(C(C)C)c1=N | n | n | n | n | n | n | x
SMILES | mIAP block | bIAP activator | hIAP activ | hIAP block | bIAP inh | mIAP act | mIAP inh confirm
Cc1ccc(N2C(=O)/C(=C/c3ccco3)SC2=S)cc1 | 49 | n | n | n | n | n | 60
O=C(Nc1cccc(C(F)(F)F)c1)NC1CCCCC1 | n | n | n | n | n | 2.5 | n
N#CCC(=O)NNC(=S)NC(=O)C(c1ccccc1)c1ccccc1 | n | n | n | n | n | n | x
CCOc1ccccc1N1CC(C(=O)Nc2cc(Cl)ccc2C)CC1=O (stereo unspecified) | n | x | n | n | x | n | x
COC(=O)c1ccc(NC(=S)NCCc2cccc(C)c2)cc1 | n | n | n | n | n | n | x
Cc1ccc(NC(=O)C(C)Sc2nc(-c3ccccc3)cc(=O)[nH]2)cc1 (stereo unspecified) | n | x | n | n | x | n | x
COC(=O)/C(C#N)=C/c1ccc(-c2ccc(S(N)(=O)=O)cc2)o1 | 63.8 | x | n | n | x | n | 78.6
Cc1ccccc1CN(C)C(=O)CNC(=O)c1ccc2ccccc2c1 | n | x | n | n | x | n | x
CCC(C(=O)OCC(=O)NC(=O)c1ccccc1OC)c1ccccc1 (stereo unspecified) | n | x | n | n | x | n | x
CSC(=O)NC(=O)NC(=O)c1ccc([N+](=O)[O-])cc1 | n | x | n | n | x | n | x
COc1ccc(CCNC(=O)c2cc(-c3cc(C)cc(C)c3O)n[nH]2)cc1OC | n | x | n | n | x | n | x
C(=N\Nc1nc(-c2cccnc2)nc2ccccc12)/c1ccccc1 | n | x | n | n | x | n | x
COc1cccc(/C=N/n2c(-c3n[nH]c4c3CCC4)n[nH]c2=S)c1O | n | n | n | n | n | n | x
O=C(Nc1ccc(OC(F)F)cc1)Nc1cccc(C(F)(F)F)c1 | n | n | n | n | n | 3.22 | n
COc1cc(OC)c(-c2c3cc(O)c(=O)cc-3oc3cc(O)c(O)cc23)cc1OC | 44.3 | n | n | n | n | n | 59.4
Cc1ccc(Nc2nc(-c3ccc(O)c(O)c3)cs2)nc1 | 46 | n | n | n | n | n | 52
CC(C(=O)NCc1ccco1)n1ccc2cc(S(=O)(=O)N3CCCC3)ccc21 (stereo unspecified) | n | x | n | n | x | n | x
CC(=O)c1ccc2c(c1)c(C#N)c1ccccc1[n+]2[O-] | n | x | n | n | x | n | x
Cc1ccc(NC(=S)NCCSc2ccc(Cl)cc2)c(C)c1 | n | n | n | n | n | n | x
CC(=O)Nc1cccc(-c2csc(N)n2)c1 | n | n | n | n | n | n | x
O=C(CSc1nnc(-c2ccco2)c(-c2ccco2)n1)c1ccccc1 | 50 | n | n | n | n | n | 51
C[C@H](NC(=O)c1[nH]cnc1C(=O)Nc1ccon1)c1ccccc1 | n | x | n | n | x | n | x
Cc1cccc(NC(=O)c2cc3cc([N+](=O)[O-])ccc3s2)n1 | n | n | n | n | n | n | x
CC/C(C)=N/Nc1nc2c(c(=O)[nH]c(=O)n2C)n1CCc1ccccc1 | 41.0 | n | n | n | n | n | 46.7
Cc1ccc(NC(=O)c2cc(-c3ccccc3O)n[nH]2)cc1Cl | n | x | n | n | x | n | x
CCCCN1/C(=C/c2ccc3ccccc3[n+]2CC)Sc2ccccc21 | n | n | n | n | n | n | x
